Assay results from paper PMC2810129 (Journal of medicinal chemistry, 2009).
Like-named read-outs stand apart in the source and are kept apart here.

Legend:
[1] = target: T1, PfKASIII (Plasmodium falciparum, UniProt O77078); assay: PfKASIII inhibitor screen; format: biochemical
[2] = system: P. falciparum parasites; assay: In vitro malaria growth inhibition assay, strain not specified or both strains; format: cell-based, Plasmodium falciparum; details: drug resistant and sensitive parasites
Summary of the method: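 P. falciparum D6 (chloroquine-sensitive, Sierra Leone I) and W2 (chloroquine-resistant, Indochina I) clones were cultured under 90% N2/5% O2/5% CO2 with 10% human serum and 6% haematocrit A+ red cells. Cultures at 3% parasitaemia with ≥70% rings were put on predosed plates for 24 h. [3H]-hypoxanthine was then added for 18 h, and cells were harvested and counted. IC50 was taken from a four-parameter nonlinear regression.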

[3] = system: J774 murine monocyte-like macrophage line (subclone G8); assay: Toxicity assay; format: cell-based
[4] = target: T1, PfKASIII; details: read-out: PfKASIII IC50; cited from earlier work
[5] = system: bacterial KAS enzymes; details: cited from earlier work

| Structure (SMILES) | PfKASIII inhibition (in words) [1] | toxicity against the mammalian cell line (in words) [3] | further results |
| --- | --- | --- | --- |
| CCCCS(=O)(=O)CCOC(=O)c1ccc([N+](=O)[O-])cc1 [Compound 3r] | potent inhibitors of PfKASIII | significant toxicity | antimalarial activity / parasite growth inhibition (in words) [2]: fail to inhibit parasite growth |
| CC(C)c1ccc(S(=O)(=O)c2ccc(C(C)C)cc2)cc1 [Compound 3g] | – | significant toxicity | – |
| C=C/C(C)=C/[C@@]1(C)SC(=O)C(C)=C1O [Thiolactomycin] | – | – | IC50 [4]: > 330 µM; in vivo IC50, bacterial KAS enzymes [5]: 75 µM |
| O=S(=O)(Nc1cccc(Cl)c1)c1ccccc1 [Compound 2b] | – | significant toxicity | – |
| NC1CCC(S(=O)(=O)c2cc(O)c3ccccc3c2O)CC1 (stereo not drawn) [Compound 3b] | – | little toxicity | – |
| Cc1ccc(S/C=C/S(=O)(=O)Cc2ccccc2)cc1 [Compound 3n] | – | significant toxicity | – |
| Nc1ccc(S(=O)(=O)c2cc(O)c3ccccc3c2O)c(Cl)c1 [Compound 3c] | the most potent compound within the class of sulfonyls | – | – |
| C/C=C/CCCCCCCC(=O)NS(=O)(=O)c1ccc(N)cc1 [Compound 2e] | failed to inhibit PfKASIII at the highest concentration tested | – | IC50 [1]: > 1000 µM |
| O=[N+]([O-])c1c(Cl)sc(Cl)c1S(=O)(=O)Nc1ccc(C(F)(F)F)cc1 [Compound 2g] | – | – | antimalarial activity / parasite growth inhibition (in words) [2]: modest activity |
| Cc1ccc(S(=O)(=O)c2cc(O)c3ccccc3c2O)cc1 [Compound 3a] | – | little toxicity | – |
| c1ccc(SSc2ccccc2)cc1 [Compound 1d] | – | little toxicity | – |
| COc1ncnc(NS(=O)(=O)c2ccc(N)cc2)c1OC [Compound 2c] | failed to inhibit PfKASIII at the highest concentration tested | – | IC50 [1]: > 1000 µM; antimalarial activity / parasite growth inhibition (in words) [2]: robust antimalarial activity |
